Converted amounts (≈) assume the structure as drawn.

Data set [1] can be described thus: Half life in Sprague-Dawley rat at 2.1 mg/kg, po or 1 mg/kg, iv. In kind it is ADME, organism-based. The settings on record: in vivo. Summed up: (§1)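 Male Sprague Dawley rats, n=2 (n=3 for one compound). The i.v. leg used 5% DMSO with 20% Cavitron and the oral leg 5% DMSO with 6% Cavitron. Oral doses were 2 mg/kg, or 2.1 mg/kg where stated. The i.v. dose was 1 mg/kg. Clearance is plasma clearance.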

Data set [2] can be described thus: Kinetic aqueous solubility of the compound by UV-HPLC analysis. The conditions noted are these: buffer; read-out: Kinetic_solubility. The format is physicochemical.
Data set [3] addresses T1, Inhibitor of nuclear factor kappa-B kinase subunit beta (Homo sapiens, UniProt O14920).
T1 sequence (O14920 whole entry): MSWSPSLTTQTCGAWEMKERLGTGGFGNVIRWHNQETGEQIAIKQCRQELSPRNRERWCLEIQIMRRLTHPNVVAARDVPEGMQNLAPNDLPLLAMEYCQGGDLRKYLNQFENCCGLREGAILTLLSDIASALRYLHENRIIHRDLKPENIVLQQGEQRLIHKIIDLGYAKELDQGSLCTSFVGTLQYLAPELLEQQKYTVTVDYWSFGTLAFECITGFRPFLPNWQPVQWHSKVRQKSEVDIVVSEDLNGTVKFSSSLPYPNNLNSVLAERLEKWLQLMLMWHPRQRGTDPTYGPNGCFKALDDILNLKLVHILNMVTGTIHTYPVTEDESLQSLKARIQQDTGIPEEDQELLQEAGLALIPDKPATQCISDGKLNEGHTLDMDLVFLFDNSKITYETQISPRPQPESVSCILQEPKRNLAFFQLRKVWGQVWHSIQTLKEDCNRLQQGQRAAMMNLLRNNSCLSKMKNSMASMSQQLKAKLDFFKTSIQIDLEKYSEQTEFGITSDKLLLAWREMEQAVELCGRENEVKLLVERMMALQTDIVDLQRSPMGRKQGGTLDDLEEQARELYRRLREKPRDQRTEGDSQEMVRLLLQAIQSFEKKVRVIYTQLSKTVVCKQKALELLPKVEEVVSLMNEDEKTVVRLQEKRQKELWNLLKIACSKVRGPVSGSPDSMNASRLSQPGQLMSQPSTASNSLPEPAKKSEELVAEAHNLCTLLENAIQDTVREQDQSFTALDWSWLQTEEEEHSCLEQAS
The experiment in a line: Inhibition of recombinant human C-terminal GST-tagged IKKbeta (1 to 737 residues) expressed in baculovirus expression system using GST-IkBalpha substrate measured after 30 mins by TR-FRET assay. Summed up:
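IKK pIC50 values are the mean of more than 2 determinations unless noted otherwise. Compounds were tested as racemic mixtures.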
(TR-FRET usually uses a lanthanide donor and a delayed reading to cut background.)

Data set [4] can be described thus: AUC in Sprague-Dawley rat at 2.1 mg/kg, po. In kind it is ADME, organism-based. The conditions noted are these: in vivo. The gist of the method: as §1
Data set [5] is described as follows: Permeability of the compound by PAMPA. The settings on record: read-out: permeability. In kind it is ADME. A general note: The PAMPA barrier holds no transporters, so it reflects passive diffusion.
Data set [6] has as its target T1, Inhibitor of nuclear factor kappa-B kinase subunit beta. The data set can be described thus: Inhibition of IKKbeta in human CD14-positive monocytes assessed as reduction in LPS-stimulated TNFalpha secretion preincubated for 30 mins followed by LPS stimulation and measured after 24 hrs by Alpha screen assay. The format is cell-based.
A short description of data set [7]: Plasma clearance in Sprague-Dawley rat at 2.1 mg/kg, po or 1 mg/kg, iv. The format is ADME, organism-based. The gist of the method: as §1
The nature of data set [8]: Oral bioavailability in Sprague-Dawley rat at 2.1 mg/kg. The conditions noted are these: in vivo. In kind it is ADME, organism-based. The gist of the method:
as §1

The nature of data set [9]: Volume of distribution at steady state in Sprague-Dawley rat at 2.1 mg/kg, po or 1 mg/kg, iv. In kind it is ADME, organism-based. The conditions noted are these: in vivo, read-out: Vdss. Summed up:
as §1

Broadly, the half-life is how long it takes for the measured level to halve. A high value points to slow loss. As a reminder, the IC50 is the concentration at which inhibition is half-maximal. A word on the AUC: it is concentration integrated over time. The bioavailability is dose-corrected exposure relative to a reference, in per cent. A higher bioavailability goes with much systemic uptake. Compound `CN(C)CCS(=O)(=O)N1CCC(c2c[nH]c3c(C(N)=O)cc(-c4ccccc4)cc23)CC1` registered a half-life in [1] of 1.75 h. Also, the solubility kinetic in [2] stood at 8 µM (≈ 3.64 µg/mL). Also, the IC50 in data set [3] was 10 nM; in data set [6], 500 nM. The exposure (AUC) in [4] is 2080 ng·h/mL. In addition, in data set [5], the Papp was 27 ×10⁻⁶ cm/s. In data set [7], this compound showed a clearance of 7.43 mL/min/kg. In addition, the bioavailability in [8] was found to be 46%. Besides, the Vd in data set [9] came out at 0.84 L/kg.

The values above are taken from ChEMBL document CHEMBL4325919, “3,5-Disubstituted-indole-7-carboxamides as IKKβ Inhibitors: Optimization of Oral Activity via the C3 Substituent” (ACS Med Chem Lett, 2018).
